“And” between values parts separate entries of the source, which are not always exact repeats. Equal values may be shown once.
Assay: Antioxidant activity assessed as formazan formation induced absorbance changes at 25 ppm at 570 nm at 37 degC for 6 hrs by MTT assay
Assay type: functional
Method in brief: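 Cell-free redox assay: MTT in water (190 µL) vortexed 1 min with sample (10 µL) in DMSO in a capped 2 mL glass vial. DMSO (200 µL) then added to give 50:50 water-DMSO, and the mixture vortexed again. Incubated 6 h at 37 °C, then 200 µL read at 570 nm for formazan. Triplicates, experiment repeated 10 times, mean absorbance reported.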

## COc1cc(/C=C/C(O)=C/C(=O)/C=C/c2ccc(O)cc2)ccc1O
  deltaA: 0.61

## O=c1cc(-c2ccc(O)cc2)oc2cc(O)cc(O)c12
  deltaA: 0.14

## CC(C)=CCC/C(C)=C/C=C/C(C)=C/C=C/C(C)=C/C=C/C=C(C)/C=C/C=C(C)/C=C/C=C(\C)CCC=C(C)C
  deltaA: 0.59

## O=c1cc(-c2ccccc2)oc2cc(O)cc(O)c12
  deltaA: 0.3

## O=c1c(O)c(-c2ccc(O)c(O)c2)oc2cc(O)cc(O)c12
  deltaA: 0.75 and 0.3

## O=C(O)CCc1ccc(O)cc1
  deltaA: 0.17

## CC/C=C\C/C=C\C/C=C\CCCCCCCC(=O)OC
  deltaA: 0.25

## COc1ccc(-c2cc(=O)c3ccc(OC)cc3o2)cc1
  deltaA: 0.17

## O=c1c(-c2ccc(O)cc2)coc2cc(O[C@@H]3O[C@H](CO)[C@@H](O)[C@H](O)[C@H]3O)cc(O)c12
  deltaA: 0.33

## Cc1cccc(O)c1O
  deltaA: 0.86

## CCCCCCCCCCC(=O)O
  deltaA: 0.19

## COc1cc(/C=C/C(=O)CC(=O)/C=C/c2ccc(O)c(OC)c2)ccc1O
  deltaA: 0.85

## CC12CCC(CC1=O)C2(C)C (centres undefined)
  deltaA: 0.24

## COc1cc(/C=C/C(=O)O)ccc1O
  deltaA: 0.29

## Oc1cc(O)c2c(c1)O[C@@H](c1cc(O)c(O)c(O)c1)[C@H](O)C2
  deltaA: 0.99

## CCCC/C=C\CCCCCCCCC(=O)O
  deltaA: 0.19

## CCCCCCCC(=O)O
  deltaA: 0.17

## COc1cc(C(=O)O)ccc1O
  deltaA: 0.19

## CCCCCC/C=C\CCCC(=O)O
  deltaA: 0.17

## CCCCCCCCCCCCCCCCCCCC(=O)O
  deltaA: 0.25

## CCCCCCCCCCCCCC(=O)O
  deltaA: 0.58

## COc1ccc(-c2cc(=O)c3c(O)cc(O)cc3o2)cc1
  deltaA: 0.26

## O=C(O)/C=C/c1ccc(O)c(O)c1
  deltaA: 0.69

## Oc1cccc(O)c1O
  deltaA: 0.86

## CCCCCCCCC(=O)O
  deltaA: 0.16

## CCCCCCCCCCCCCCCCCCCCCCCC(=O)O
  deltaA: 0.16

## C[C@H]1O[C@@H](Oc2cc3c(O)cc(O)cc3[o+]c2-c2ccc(O)c(O)c2)[C@@H](O[C@@H]2O[C@H](CO)[C@@H](O)[C@H](O)[C@H]2O)[C@@H](O)[C@@H]1O
  deltaA: 0.17

## COc1ccc(-c2cc(=O)c3ccc(O)cc3o2)cc1
  deltaA: 0.23

## CCCCCCCCCCCCCCCCCCCCCCC(=O)O
  deltaA: 0.27

## O=C(/C=C/c1ccc(O)c(O)c1)O[C@@H]1C[C@](O)(C(=O)O)C[C@@H](O)[C@H]1O
  deltaA: 0.72

## O=c1c(-c2ccc(O)cc2)coc2cc(O)cc(O)c12
  deltaA: 0.29

## COc1ccc2ccc(=O)oc2c1
  deltaA: 0.18

## C[C@@H]1O[C@@H](Oc2c(-c3ccc(O)c(O)c3)oc3cc(O)cc(O)c3c2=O)[C@H](O)[C@H](O)[C@H]1O
  deltaA: 0.3

## COc1cc(O)c2c(=O)c(OC)c(-c3ccc(OC)c(OC)c3)oc2c1
  deltaA: 0.23

## Oc1cc(O)c2c(c1)O[C@H](c1ccc(O)c(O)c1)[C@@H](O)C2
  deltaA: 0.88

## CC(C)(C)c1cc(O)ccc1O
  deltaA: 0.51

## CC(C)CCC[C@@H](C)[C@H]1CC[C@H]2[C@@H]3CC=C4C[C@@H](O)CC[C@]4(C)[C@H]3CC[C@]12C
  deltaA: 0.22

## CCCCCCCC/C=C\CCCCCCCCCCCCCC(=O)O
  deltaA: 0.89

## COc1ccc(-c2cc(=O)c3ccccc3o2)cc1
  deltaA: 0.24

## O=C(O)c1ccc(O)cc1
  deltaA: 0.13

## O=C(O[C@@H]1Cc2c(O)cc(O)cc2O[C@H]1c1cc(O)c(O)c(O)c1)c1cc(O)c(O)c(O)c1
  deltaA: 0.92

## O=c1c(-c2ccc(O)cc2)coc2cc(O)ccc12
  deltaA: 0.48

## O=c1cc(-c2ccc(O)c(O)c2)oc2cc(O)cc(O)c12
  deltaA: 0.66

## CC1=C(/C=C/C(C)=C/C=C/C(C)=C/C=C/C=C(C)/C=C/C=C(C)/C=C/C2=C(C)CCCC2(C)C)C(C)(C)CCC1
  deltaA: 0.32

## Oc1cc(O)c2c(c1)O[C@H](c1ccc(O)c(O)c1)[C@H](O)C2
  deltaA: 0.17

## CCCCCCCCCCCCCCCCCCCCCC(=O)O
  deltaA: 0.25

## CCCCCCCCCCCCCCCCCC(=O)O
  deltaA: 0.47

## CCCCC/C=C\C/C=C\CCCCCCCC(=O)O
  deltaA: 0.68

## Oc1cc(O)c2c(c1)OC(c1ccc(O)c(O)c1)C(O)C2 (racemic)
  deltaA: 1.18

## O=C(O[C@@H]1Cc2c(O)cc(O)cc2O[C@@H]1c1ccc(O)c(O)c1)c1cc(O)c(O)c(O)c1
  deltaA: 1.18

## COC(=O)/C=C/C(C)=C\C=C\C(C)=C\C=C\C=C(C)\C=C\C=C(C)\C=C\C(=O)O
  deltaA: 0.61

## O=c1cc(-c2ccccc2)oc2c(O)c(O)ccc12
  deltaA: 0.49

## COc1ccc(-c2coc3cc(O)ccc3c2=O)cc1
  deltaA: 0.2

## Cc1cc(C(C)(C)C)c(O)c(C(C)(C)C)c1
  deltaA: 0.51

## CCCCCCCCCC(=O)O
  deltaA: 0.51

## O=C(/C=C/c1ccc(O)cc1)CC(=O)/C=C/c1ccc(O)cc1
  deltaA: 0.37

## CCCCCCCCCCCCCCCCCCCCC(=O)O
  deltaA: 0.22

## CCCCCCCCCCCC(=O)O
  deltaA: 0.19

## O=C(O)CC(=O)OC[C@@H]1O[C@H](Oc2cc3c(O)cc(O)cc3[o+]c2-c2ccc(O)c(O)c2)[C@@H](O)[C@H](O)[C@H]1O
  deltaA: 0.2

## C[C@H]1[C@H](C)CC[C@]2(C(=O)O)CC[C@]3(C)C(=CC[C@@H]4[C@@]5(C)CC[C@H](O)C(C)(C)[C@@H]5CC[C@]43C)[C@H]12
  deltaA: 0.43

## CCCCCCCCCCCCCCCCCCC(=O)O
  deltaA: 0.53

## O=C(O)C1=C/C(=C\C=[N+]2/c3cc(O)c(O[C@@H]4O[C@H](CO)[C@@H](O)[C@H](O)[C@H]4O)cc3C[C@H]2C(=O)[O-])C[C@@H](C(=O)O)N1
  deltaA: 0.6

## COc1ccccc1-c1cc(=O)c2c(OC)cccc2o1
  deltaA: 0.27

## CC(C)CCC[C@@H](C)[C@H]1CC[C@H]2[C@@H]3CC=C4C[C@@H](O[C@@H]5O[C@H](CO)[C@@H](O)[C@H](O)[C@H]5O)CC[C@]4(C)[C@H]3CC[C@]12C
  deltaA: 0.3

## O=C1O[C@H]([C@@H](O)CO)C(O)=C1O
  deltaA: 0.5

## O=C(O)/C=C/c1ccc2c(c1)OCO2
  deltaA: 0.19

## Cc1c(C)c2c(c(C)c1O)CC[C@@](C)(CCC[C@H](C)CCC[C@H](C)CCCC(C)C)O2
  deltaA: 0.56

## CCCCCCCC/C=C\CCCCCCCCCCCC(=O)O
  deltaA: 0.68

## Oc1cc(O)c2c(c1)O[C@@H](c1ccc(O)c(O)c1)[C@H](O)C2
  deltaA: 0.53

## CCCCCCCCCCCCC(=O)O
  deltaA: 0.47

## C[C@H]1O[C@@H](OC[C@@H]2O[C@H](Oc3cc4c(O)cc(O)cc4[o+]c3-c3ccc(O)c(O)c3)[C@@H](O[C@@H]3O[C@H](CO)[C@@H](O)[C@H](O)[C@H]3O)[C@H](O)[C@H]2O)[C@@H](O)[C@@H](O)[C@@H]1O
  deltaA: 0.28

## COc1ccc(-c2coc3cc(O)cc(O)c3c2=O)cc1
  deltaA: 0.37

## O=C(O)/C=C/c1ccc(O)cc1
  deltaA: 0.15

## CCCCCCCCCCCCCCCCC(=O)O
  deltaA: 0.91

Reference: ChEMBL document CHEMBL1177744, “An efficient and economical MTT assay for determining the antioxidant activity of plant natural product extracts and pure compounds” (J Nat Prod, 2010)
